In ChEMBL document CHEMBL3351470, “Synthesis and Structure-Activity Relationships of α-Amino-γ-lactone Ketolides: A Novel Class of Macrolide Antibiotics” (2014):
In brackets after ≈: the same amount, converted by molar mass.

Key:
Format in all cases: functional
Staphylococcus aureus [1] = experiment: Antibacterial activity against erythromycin-susceptible Staphylococcus aureus by agar microdilution method
How it was run: (§1)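 Strains from an in-house culture collection (Pliva Research Institute). MIC determined by agar microdilution following NCCLS standards and reported in μg/mL. Erythromycin-susceptible strains are listed as Ery-S; the panel also includes inducibly resistant (iMLS), constitutively resistant (MLSB) and efflux-resistant (M) strains.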

Staphylococcus aureus [2] = experiment: Antibacterial activity against macrolide lincosamide- streptogramin B inducibly-resistant Staphylococcus aureus by agar microdilution method
How it was run: (§2)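 Agar microdilution MIC following NCCLS standards; strains taken from the Pliva Research Institute culture collection. Panel grouped by phenotype: erythromycin-susceptible, inducibly MLS-resistant (iMLS), constitutively MLSB-resistant and efflux-resistant (M). Azithromycin, telithromycin and cethromycin tested alongside as references. MIC reported in μg/mL.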

Staphylococcus aureus [3] = experiment: Antibacterial activity against macrolide lincosamide- streptogramin B-resistant Staphylococcus aureus by agar microdilution method; how it was run: as §2
Streptococcus pneumoniae [4] = experiment: Antibacterial activity against erythromycin-susceptible Streptococcus pneumoniae by agar microdilution method; how it was run: as §1
Streptococcus pneumoniae [5] = experiment: Antibacterial activity against macrolide lincosamide- streptogramin B inducibly-resistant Streptococcus pneumoniae by agar microdilution method; how it was run: as §2
Streptococcus pneumoniae [6] = experiment: Antibacterial activity against efflux-resistant Streptococcus pneumoniae by agar microdilution method; how it was run: as §2
Streptococcus pyogenes [7] = experiment: Antibacterial activity against erythromycin-susceptible Streptococcus pyogenes by agar microdilution method; how it was run: as §1
Streptococcus pyogenes [8] = experiment: Antibacterial activity against macrolide lincosamide- streptogramin B inducibly-resistant Streptococcus pyogenes by agar microdilution method; how it was run: as §2
Streptococcus pyogenes [9] = experiment: Antibacterial activity against efflux-resistant Streptococcus pyogenes by agar microdilution method; how it was run: as §2
Haemophilus influenzae = experiment: Antibacterial activity against Haemophilus influenzae by agar microdilution method; how it was run: as §1

Row | Structure (SMILES) | MIC (Staphylococcus aureus [1]) [µg/mL] | MIC (Staphylococcus aureus [2]) [µg/mL] | MIC (Staphylococcus aureus [3]) [µg/mL] | MIC (Streptococcus pneumoniae [4]) [µg/mL] | MIC (Streptococcus pneumoniae [5]) [µg/mL] | MIC (Streptococcus pneumoniae [6]) [µg/mL] | MIC (Streptococcus pyogenes [7]) [µg/mL] | MIC (Streptococcus pyogenes [8]) [µg/mL] | MIC (Streptococcus pyogenes [9]) [µg/mL] | MIC (Haemophilus influenzae) [µg/mL]
1 | CC[C@H]1OC(=O)[C@H](C)C(=O)[C@H](C)[C@@H](O[C@@H]2O[C@H](C)C[C@H](N(C)C)[C@H]2O)[C@](C)(OC)C[C@@H](C)C(=O)[C@H](C)[C@H]2C(NC(=O)CSc3cnc4ccccc4n3)C(=O)O[C@@]21C (some centres undefined) | ≤ 0.125 | 0.25 (≈ 0.302 µM) | > 64 | ≤ 0.06 | ≤ 0.125 | 0.25 (≈ 0.302 µM) | ≤ 0.06 | 0.25 (≈ 0.302 µM) | 0.25 (≈ 0.302 µM) | 0.5 (≈ 0.603 µM)
2 | CC[C@H]1OC(=O)[C@H](C)C(=O)[C@H](C)[C@@H](O[C@@H]2O[C@H](C)C[C@H](N(C)C)[C@H]2O)[C@](C)(OC)C[C@@H](C)C(=O)[C@H](C)[C@H]2C(NC(=O)CNC(=O)CSc3cnc4ccccc4n3)C(=O)O[C@@]21C (some centres undefined) | ≤ 0.125 | 0.25 (≈ 0.282 µM) | > 64 | 0.25 (≈ 0.282 µM) | 0.5 (≈ 0.564 µM) | 0.5 (≈ 0.564 µM) | 0.25 (≈ 0.282 µM) | 1 (≈ 1.13 µM) | 0.5 (≈ 0.564 µM) | 2 (≈ 2.26 µM)
3 | CC[C@H]1OC(=O)[C@H](C)C(=O)[C@H](C)[C@@H](O[C@@H]2O[C@H](C)C[C@H](N(C)C)[C@H]2O)[C@](C)(OC)C[C@@H](C)C(=O)[C@H](C)[C@H]2C(NC(=O)CCc3ccccn3)C(=O)O[C@@]21C (some centres undefined) | 4 (≈ 5.26 µM) | 4 (≈ 5.26 µM) | > 64 | ≤ 0.125 | 2 (≈ 2.63 µM) | 2 (≈ 2.63 µM) | ≤ 0.125 | 32 (≈ 42.1 µM) | 4 (≈ 5.26 µM) | 16 (≈ 21.1 µM)
4 | CC[C@H]1OC(=O)[C@H](C)C(=O)[C@H](C)[C@@H](O[C@@H]2O[C@H](C)C[C@H](N(C)C)[C@H]2O)[C@](C)(OC)C[C@@H](C)C(=O)[C@H](C)[C@H]2C(NC(=O)CCc3ccccc3)C(=O)O[C@@]21C (some centres undefined) | 4 (≈ 5.27 µM) | 8 (≈ 10.5 µM) | > 64 | ≤ 0.125 | 16 (≈ 21.1 µM) | 4 (≈ 5.27 µM) | 0.5 (≈ 0.659 µM) | 16 (≈ 21.1 µM) | 8 (≈ 10.5 µM) | 16 (≈ 21.1 µM)
5 | CC[C@H]1OC(=O)[C@H](C)C(=O)[C@H](C)[C@@H](O[C@@H]2O[C@H](C)C[C@H](N(C)C)[C@H]2O)[C@](C)(OC)C[C@@H](C)C(=O)[C@H](C)[C@H]2C(NC(=O)CCc3ccc4ccccc4c3)C(=O)O[C@@]21C (some centres undefined) | 1 (≈ 1.24 µM) | 1 (≈ 1.24 µM) | > 64 | ≤ 0.125 | 2 (≈ 2.47 µM) | 2 (≈ 2.47 µM) | ≤ 0.125 | 4 (≈ 4.94 µM) | 8 (≈ 9.89 µM) | 2 (≈ 2.47 µM)
6 | CC[C@H]1OC(=O)[C@H](C)C(=O)[C@H](C)[C@@H](O[C@@H]2O[C@H](C)C[C@H](N(C)C)[C@H]2O)[C@](C)(OC)C[C@@H](C)C(=O)[C@H](C)[C@H]2C(NC(=O)CCCCc3cnc4ccccc4c3)C(=O)O[C@@]21C (some centres undefined) | 1 (≈ 1.19 µM) | 2 (≈ 2.39 µM) | > 64 | ≤ 0.125 | 8 (≈ 9.55 µM) | 4 (≈ 4.77 µM) | ≤ 0.125 | 8 (≈ 9.55 µM) | 16 (≈ 19.1 µM) | 16 (≈ 19.1 µM)
7 | CC[C@H]1OC(=O)[C@H](C)C(=O)[C@H](C)[C@@H](O[C@@H]2O[C@H](C)C[C@H](N(C)C)[C@H]2O)[C@](C)(OC)C[C@@H](C)C(=O)[C@H](C)[C@H]2N(CCCCn3cnc(-c4cccnc4)c3)C(=O)O[C@]12C [TELITHROMYCIN] | ≤ 0.125 | 0.5 (≈ 0.616 µM) | > 64 | ≤ 0.06 | ≤ 0.125 | 0.5 (≈ 0.616 µM) | ≤ 0.06 | 4 (≈ 4.93 µM) | 0.25 (≈ 0.308 µM) | 2 (≈ 2.46 µM)
8 | CC[C@H]1OC(=O)[C@H](C)C(=O)[C@H](C)[C@@H](O[C@@H]2O[C@H](C)C[C@H](N(C)C)[C@H]2O)[C@](C)(OCC=Cc2cnc3ccccc3c2)C[C@@H](C)C(=O)[C@H](C)[C@H]2NC(=O)O[C@@]21C [CETHROMYCIN] | ≤ 0.125 | 0.25 (≈ 0.326 µM) | > 64 | ≤ 0.06 | ≤ 0.125 |  | ≤ 0.06 | 1 (≈ 1.31 µM) | ≤ 0.125 | 2 (≈ 2.61 µM)
9 | CC[C@H]1OC(=O)[C@H](C)C(=O)[C@H](C)[C@@H](O[C@@H]2O[C@H](C)C[C@H](N(C)C)[C@H]2O)[C@](C)(OC)C[C@@H](C)C(=O)[C@H](C)[C@H]2C(NC(=O)CCc3cccnc3)C(=O)O[C@@]21C (some centres undefined) | 2 (≈ 2.63 µM) | 4 (≈ 5.26 µM) | > 64 | ≤ 0.125 | 4 (≈ 5.26 µM) | 2 (≈ 2.63 µM) | ≤ 0.125 | 4 (≈ 5.26 µM) | 2 (≈ 2.63 µM) | 8 (≈ 10.5 µM)
